The source made the active and inactive calls. The rule behind the calls is not given here.
Key:
[1] = target: T1, L-lactate dehydrogenase A chain (Homo sapiens, UniProt P00338); assay: Inhibition of human LDH-A using pyruvate as substrate and NADH as cofactor at 125 uM after 5 mins by calorimetric assay relative to control
[2] = target: L-lactate dehydrogenase B chain (Homo sapiens) (UniProt P07195); assay: Inhibition of human LDH-B using pyruvate as substrate and NADH as cofactor at 125 uM after 5 mins by calorimetric assay relative to control
How it was run: (§1)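 Purified human LDH1 (LDH-B4), run as for LDH-A but only under pyruvate saturation (2 mM sodium pyruvate) with 25 µM NADH. Test compound at 125 µM, 37 °C, phosphate buffer. Activity is the A340 decrease from NADH consumption, read every 30 s for 5 min. Percent inhibition is relative to control, as mean ± SD of two or more independent experiments. Detection limit is 3%.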

[3] = test system: A2780; assay: Cytotoxicity against human A2780 cells after 48 hrs by sulforhodamine B assay; format: functional, cell-based; settings: A2780, 48 h
How it was run: (§2)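 Cells grown in RPMI 1640 with 10% FCS, 2 mM glutamine and penicillin/streptomycin, at 37 °C in 5% CO2 under normoxia. Compounds (10 mM DMSO stocks) are added on day 1 after plating at 1–100 µM, in triplicate, for 48 h. DMSO 0.25% v/v serves as control. Cells are TCA-fixed, stained with SRB and read at 492 nm. Growth is calculated relative to T0 and control. IC50 reported as mean ± SD from at least two experiments.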

[4] = target: L-lactate dehydrogenase B chain (Homo sapiens) (UniProt P07195); assay: Inhibition of human LDH-B using saturating concentration of pyruvate and NADH as cofactor after 5 mins by calorimetric assay relative to control; how it was run: as §1
[5] = test system: NCI-H2452; assay: Cytotoxicity against human NCI-H2452 cells after 48 hrs by sulforhodamine B assay; format: functional, cell-based; settings: NCI-H2452, 48 h; how it was run: as §2
[6] = test system: HeLa; assay: Reduction in lactate production in perfused human HeLa cells at 400 uM after 12 hrs by NMR spectroscopy using D-[1,6-13C2]glucose as substrate; format: functional; set-up: scale not given: the % may be the effect or the level left
How it was run: (§3)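 HeLa cells are grown in RPMI-1640 with 10% FBS to 80% confluency, then washed for 15 min in glucose-free DMEM. Medium is replaced with DMEM containing 10 mM D-[1,6-13C2]glucose. Compound is added from 100× DMSO stocks (1% DMSO final), with vehicle controls, at 37 °C under normoxia. Medium is sampled at 6 and 12 h. 13C NMR gives the lactate-C3 (20.28 ppm) to glucose-C6 (60.95 ppm) peak-area ratio.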

[7] = test system: HeLa; assay: Reduction in lactate production in perfused human HeLa cells assessed as lactate to glucose ratio at 500 uM after 12 hrs by NMR spectroscopy using D-[1,6-13C2]glucose as substrate relative to control; format: functional; how it was run: as §3
[8] = test system: NCI-H630; assay: Induction of apoptosis in human NCI-H630 cells assessed as appearance of sub-G1 cell subpopulation at compound IC50 after 24 hrs by flow cytometry; format: functional, cell-based
How it was run: (§4)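 Cells are trypsinized, pelleted and stained with cold propidium iodide buffer for 30 min on ice. DNA content is measured by flow cytometry (10 000 cells/sample) to give G0/G1, S and G2/M fractions and the sub-G1 population. Results are mean ± SE of three experiments, analyzed by t-test or ANOVA.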

[9] = Cytotoxicity against human LPc028 cells after 48 hrs by sulforhodamine B assay; format: functional, cell-based; settings: LPc028, 48 h; how it was run: as §2
[10] = Cytotoxicity against immortalized human HPNE cells expressing human TERT after 48 hrs by sulforhodamine B assay; format: functional, cell-based; how it was run: as §2
[11] = Cytotoxicity against human LPc006 cells grown in hypoxic condition after 48 hrs by sulforhodamine B assay relative to normoxygenated cells; format: functional, cell-based; settings: LPc006, 48 h
How it was run: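 LPC006 primary pancreatic cancer cells are treated with compounds at 1–100 µM for 48 h under hypoxia (1% O2, 5% CO2, 94% N2, 37 °C). Read-out is the SRB assay at 492 nm with growth calculated relative to T0 and control. IC50 is the mean ± SE of three independent experiments and is compared with normoxic cells by Student's t-test.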

[12] = test system: MSTO-211H; assay: Cytotoxicity against human MSTO-211H cells after 48 hrs by sulforhodamine B assay; format: functional, cell-based; how it was run: as §2
[13] = test system: HeLa; assay: Reduction in lactate production in perfused human HeLa cells at < 400 uM after 12 hrs by NMR spectroscopy using D-[1,6-13C2]glucose as substrate; format: functional, cell-based; how it was run: as §3
[14] = test system: ADDP cell line; assay: Induction of apoptosis in human ADDP cells assessed as appearance of sub-G1 cell subpopulation at compound IC50 after 24 hrs by flow cytometry; format: functional, cell-based; how it was run: as §4
[15] = target: T1, L-lactate dehydrogenase A chain; assay: Competitive inhibition of human LDH-A using NADH as substrate after 5 mins by calorimetric assay relative to control
How it was run: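 Ki values from Lineweaver-Burk double-reciprocal plots. Enzyme is purified human LDH5 (LDH-A4), 0.005 units, in 100 mM sodium phosphate pH 7.4 at 37 °C. Pyruvate is held saturating at 2 mM while NADH is varied from 12.5 to 150 µM. Inhibitor is at 25–100 µM. NADH oxidation is read as A340 every 30 s for 5 min, in triplicate.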

[16] = Cytotoxicity against human ADDP cells after 48 hrs by sulforhodamine B assay; format: functional, cell-based; how it was run: as §2
[17] = target: T1, L-lactate dehydrogenase A chain; assay: Competitive inhibition of human LDH-A using pyruvate as substrate after 5 mins by calorimetric assay relative to control
How it was run: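 Ki values from Lineweaver-Burk double-reciprocal plots. Enzyme is purified human LDH5 (LDH-A4), 0.005 units, in 100 mM sodium phosphate pH 7.4 at 37 °C. NADH is held saturating at 200 µM while sodium pyruvate is varied from 25 µM to 1 mM. Inhibitor is at 25–100 µM. A340 decrease is read every 30 s for 5 min, in triplicate.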

[18] = Cytotoxicity against human LPc067 cells after 48 hrs by sulforhodamine B assay; format: functional, cell-based; settings: LPc067, 48 h; how it was run: as §2
[19] = test system: ADDP; assay: Effect on cell cycle distribution in human ADDP cells assessed as DNA content after 24 hrs by flow cytometry; format: functional, cell-based; how it was run: as §4
[20] = test system: HS27; assay: Cytotoxicity against immortalized human HS27 cells after 48 hrs by sulforhodamine B assay; format: functional, cell-based; settings: HS27, 48 h; how it was run: as §2
[21] = Cytotoxicity against human LPc006 cells after 48 hrs by sulforhodamine B assay; format: functional, cell-based; settings: LPc006, 48 h; how it was run: as §2
[22] = test system: NCI-H630; assay: Cytotoxicity against human NCI-H630 cells after 48 hrs by sulforhodamine B assay; format: functional, cell-based; settings: NCI-H630, 48 h; how it was run: as §2
[23] = test system: NCI-H2052; assay: Cytotoxicity against human NCI-H2052 cells after 48 hrs by sulforhodamine B assay; format: functional, cell-based; settings: NCI-H2052, 48 h; how it was run: as §2
[24] = test system: NCI-H630; assay: Effect on cell cycle distribution in human NCI-H630 cells assessed as DNA content after 24 hrs by flow cytometry; format: functional, cell-based; how it was run: as §4
[25] = test system: NCI-H28; assay: Cytotoxicity against human NCI-H28 cells after 48 hrs by sulforhodamine B assay; format: functional, cell-based; settings: NCI-H28, 48 h; how it was run: as §2

Chain of L-lactate dehydrogenase B chain (Homo sapiens) (P07195 2-334 limits assumed): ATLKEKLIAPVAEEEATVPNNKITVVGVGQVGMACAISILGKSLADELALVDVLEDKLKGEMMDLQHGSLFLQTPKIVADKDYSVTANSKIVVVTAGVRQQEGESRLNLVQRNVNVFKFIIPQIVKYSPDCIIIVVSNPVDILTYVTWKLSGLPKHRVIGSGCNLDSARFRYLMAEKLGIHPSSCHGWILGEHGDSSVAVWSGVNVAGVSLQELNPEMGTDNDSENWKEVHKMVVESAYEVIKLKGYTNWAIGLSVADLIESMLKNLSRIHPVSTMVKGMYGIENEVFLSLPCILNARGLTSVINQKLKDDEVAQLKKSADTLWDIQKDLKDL

SMILES: COC(=O)c1cc2ccc(-c3ccccc3)cc2n1O
- inhibition [1]: 4%
- inhibition [2]: 8%

SMILES: O=C(O)c1cc2c(C(F)(F)F)cc(-c3ccccc3)cc2n1O
- IC50 [3]: 10.8 µM
- inhibition [4]: 11%
- IC50 [5]: 90.2 µM
- Activity [6]: 20%
- Ratio [7]: < 0.01
- Activity [8]: Active
- IC50 [9]: 41.2 µM
- inhibition [1]: 87%
- IC50 [10]: > 100 µM
- IC50 [11]: 0.9 µM
- IC50 [12]: 10.6 µM
- Activity [13]: inactive
- Activity [14]: Active
- Ki [15]: 8.9 µM
- IC50 [16]: 17 µM
- Ki [17]: 4.7 µM
- IC50 [18]: 13.5 µM
- Activity [19]: Dose-dependent effect
- IC50 [20]: > 100 µM
- IC50 [21]: 16.3 µM
- inhibition [2]: 11%
- IC50 [22]: 31.5 µM
- IC50 [23]: 73.2 µM
- Activity [24]: Dose-dependent effect
- IC50 [25]: 11.4 µM

SMILES: COn1c(C(=O)O)cc2ccc(-c3ccccc3)cc21
- inhibition [1]: inactive
- inhibition [2]: inactive

SMILES: O=C(O)c1cc2cc(-c3ccccc3)ccc2n1O
- IC50 [3]: 13.7 µM
- inhibition [4]: < 3%
- IC50 [5]: 45.3 µM
- Activity [8]: Active
- IC50 [9]: 48.8 µM
- inhibition [1]: 99%
- IC50 [10]: > 100 µM
- IC50 [11]: 0.1 µM
- IC50 [12]: 2.5 µM
- Activity [14]: Active
- Ki [15]: 10.4 µM
- IC50 [16]: 14.6 µM
- Ki [17]: 15.7 µM
- IC50 [18]: 20.9 µM
- Activity [19]: Dose-dependent effect
- IC50 [20]: > 100 µM
- IC50 [21]: 14.3 µM
- IC50 [22]: 17.7 µM
- IC50 [23]: 62.4 µM
- Activity [24]: Dose-dependent effect
- IC50 [25]: 5.8 µM

SMILES: O=C(O)c1cc2cc(-c3ccccc3)ccc2[nH]1
- inhibition [1]: Active
- inhibition [2]: Active

SMILES: O=C(O)c1cc2ccc(-c3nn[nH]n3)cc2n1O
- inhibition [1]: 11%

SMILES: O=C(O)c1cc2ccc(-c3ccccc3)cc2n1O
- IC50 [3]: 10.1 µM
- inhibition [4]: < 3%
- IC50 [5]: 21.3 µM
- Ratio [7]: 0.12
- Activity [8]: Active
- IC50 [9]: 32.3 µM
- inhibition [1]: 84%
- IC50 [10]: > 100 µM
- IC50 [11]: 0.36 µM
- IC50 [12]: 2.4 µM
- Activity [14]: Active
- Ki [15]: 19.8 µM
- IC50 [16]: 16.3 µM
- Ki [17]: 35.4 µM
- IC50 [18]: 18.2 µM
- Activity [19]: Dose-dependent effect
- IC50 [20]: > 100 µM
- IC50 [21]: 15.7 µM
- IC50 [22]: 15.1 µM
- IC50 [23]: 50.5 µM
- Activity [24]: Dose-dependent effect
- IC50 [25]: 7.8 µM

SMILES: O=C(O)c1cc2c(Br)cccc2n1O
- inhibition [1]: 32%
